Measurements taken from paper PMC3947748 (Journal of biomolecular screening, 2010).
Read-outs that look alike come from different tables or passages of the source. One block for each molecule: values may come before it.

How the values were obtained:
Nek2 [1] = molecular target: T1, Nek2 (Homo sapiens, UniProt P51955); experiment: FlashPlate radiometric proximity assay of Nek2 kinase activity; type: biochemical
T1 sequence (P51955 1-445): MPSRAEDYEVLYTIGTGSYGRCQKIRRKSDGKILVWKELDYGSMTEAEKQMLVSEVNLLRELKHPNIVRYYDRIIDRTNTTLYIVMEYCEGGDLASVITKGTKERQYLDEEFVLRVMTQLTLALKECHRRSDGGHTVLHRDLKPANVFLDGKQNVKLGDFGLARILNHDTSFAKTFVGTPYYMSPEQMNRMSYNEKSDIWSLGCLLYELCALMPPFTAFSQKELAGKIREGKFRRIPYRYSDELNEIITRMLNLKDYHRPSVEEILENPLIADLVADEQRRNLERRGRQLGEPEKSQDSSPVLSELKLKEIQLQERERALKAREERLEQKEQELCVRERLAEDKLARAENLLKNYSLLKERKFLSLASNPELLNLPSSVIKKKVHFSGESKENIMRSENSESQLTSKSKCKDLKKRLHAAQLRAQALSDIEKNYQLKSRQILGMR

Nek2 [2] = molecular target: T1, Nek2; experiment: Filter assay of Nek2 kinase activity; type: biochemical
Aurora A = molecular target: T2, Aurora A (Homo sapiens, UniProt O14965); experiment: Kinase specificity assay; type: biochemical
T2 sequence (O14965 1-403): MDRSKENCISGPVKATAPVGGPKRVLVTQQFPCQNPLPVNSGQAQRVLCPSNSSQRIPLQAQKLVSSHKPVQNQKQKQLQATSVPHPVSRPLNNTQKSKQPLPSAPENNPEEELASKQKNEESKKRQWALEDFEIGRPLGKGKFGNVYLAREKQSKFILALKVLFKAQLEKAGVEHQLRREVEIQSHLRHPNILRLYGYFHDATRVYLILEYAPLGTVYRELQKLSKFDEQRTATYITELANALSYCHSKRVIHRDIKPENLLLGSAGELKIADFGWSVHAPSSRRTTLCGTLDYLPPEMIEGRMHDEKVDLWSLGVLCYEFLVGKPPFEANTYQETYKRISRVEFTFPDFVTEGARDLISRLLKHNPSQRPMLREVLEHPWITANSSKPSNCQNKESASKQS

U2OS cells = experiment: Growth inhibition assay; type: cell-based; settings: Homo sapiens, 72 h, read-out: Growth inhibition GI50, U2OS
In short: (§1)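 Cells cultured as previously described, seeded at […], then given test compound in DMSO over a concentration range, or DMSO alone (1-2% final), after 24 h. Incubation 72 h.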

HeLa cells = experiment: Growth inhibition assay; type: cell-based; settings: Homo sapiens, 72 h, read-out: Growth inhibition GI50, HeLa
In short: as §1

Nek6 = Nek6 (Homo sapiens, UniProt Q9HC98); experiment: Kinase specificity assay; type: biochemical
Cdk1/Cyclin B = Cdk1/Cyclin B (Homo sapiens, UniProt P06493); experiment: Kinase specificity assay; type: biochemical
Nek7 = Nek7 (Homo sapiens, UniProt Q8TDX7); experiment: Kinase specificity assay; type: biochemical
U2OS:GFP-Nek2A cells = experiment: Manual immunofluorescence assay of Nek2A-induced centrosome splitting; type: cell-based, human; settings: doxycycline-induced cells; 0.5, 5 and 50 μM; 24 hours; γ-tubulin stain
In short: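 Tetracycline-inducible stable U2OS:GFP-Nek2A cells were induced with doxycycline together with test compound (0.5, 5, 50 μM) or DMSO (2%) for 24 h. Cells were fixed and stained for γ-tubulin and DNA for indirect immunofluorescence. The percentage of interphase cells with centrosomes more than 2 μm apart was scored. Three repeat experiments, standard deviations; Student's t-test versus DMSO.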

Sequence of Nek6 (Q9HC98 whole entry, species assumed): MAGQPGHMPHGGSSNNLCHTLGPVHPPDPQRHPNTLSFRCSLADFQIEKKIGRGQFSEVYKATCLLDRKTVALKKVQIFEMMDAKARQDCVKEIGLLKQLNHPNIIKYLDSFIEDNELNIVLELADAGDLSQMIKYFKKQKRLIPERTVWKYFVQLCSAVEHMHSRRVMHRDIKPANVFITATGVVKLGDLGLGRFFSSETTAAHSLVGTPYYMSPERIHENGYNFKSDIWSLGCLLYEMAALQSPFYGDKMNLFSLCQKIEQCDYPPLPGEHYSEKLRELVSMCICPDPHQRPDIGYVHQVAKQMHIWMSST
Sequence of Cdk1/Cyclin B (P14635 whole entry): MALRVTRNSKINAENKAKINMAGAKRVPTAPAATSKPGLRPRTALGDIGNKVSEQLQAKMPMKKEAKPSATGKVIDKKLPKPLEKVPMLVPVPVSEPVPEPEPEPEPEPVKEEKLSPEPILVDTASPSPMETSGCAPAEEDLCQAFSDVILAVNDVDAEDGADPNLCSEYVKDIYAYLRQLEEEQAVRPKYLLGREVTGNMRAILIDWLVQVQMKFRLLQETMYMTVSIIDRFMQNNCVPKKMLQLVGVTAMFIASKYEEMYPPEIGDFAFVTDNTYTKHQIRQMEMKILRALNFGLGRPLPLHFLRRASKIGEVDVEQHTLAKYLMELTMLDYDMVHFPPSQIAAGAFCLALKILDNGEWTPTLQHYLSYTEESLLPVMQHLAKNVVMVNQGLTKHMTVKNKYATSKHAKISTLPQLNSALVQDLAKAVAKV
Sequence of Cdk1/Cyclin B (P06493 whole entry): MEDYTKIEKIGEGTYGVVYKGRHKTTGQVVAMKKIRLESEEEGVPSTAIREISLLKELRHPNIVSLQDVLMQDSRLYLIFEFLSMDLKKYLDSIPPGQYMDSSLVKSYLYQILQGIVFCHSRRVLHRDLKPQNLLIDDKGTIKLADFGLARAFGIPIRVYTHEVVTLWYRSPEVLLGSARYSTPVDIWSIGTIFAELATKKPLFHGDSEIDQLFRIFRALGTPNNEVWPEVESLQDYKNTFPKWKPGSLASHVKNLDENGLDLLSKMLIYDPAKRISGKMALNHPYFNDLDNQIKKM
Sequence of Nek7 (Q8TDX7 whole entry, species assumed): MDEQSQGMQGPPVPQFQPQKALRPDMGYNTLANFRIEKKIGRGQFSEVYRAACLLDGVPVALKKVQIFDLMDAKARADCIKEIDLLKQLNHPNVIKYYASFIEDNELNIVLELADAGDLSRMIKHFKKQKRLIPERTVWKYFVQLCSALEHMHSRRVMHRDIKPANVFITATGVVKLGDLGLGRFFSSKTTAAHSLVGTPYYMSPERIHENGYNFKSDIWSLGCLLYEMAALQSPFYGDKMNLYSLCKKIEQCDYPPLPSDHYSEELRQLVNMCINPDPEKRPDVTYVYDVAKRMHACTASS

Nek2 inhibition, FlashPlate (result in words) (Nek2 [1]): inactive
Nek2 inhibition, filter assay (result in words) (Nek2 [2]): inactive
Compound: O=c1cc(N2CCOCC2)oc2c(-c3ccccc3)cccc12 [LY294002]

Compound: COC[C@H]1OC(=O)c2coc3c2[C@@]1(C)C1=C(C3=O)[C@@H]2CCC(=O)[C@@]2(C)C[C@H]1OC(C)=O [Wortmannin]
IC50 (Aurora A): > 400 µM
GI50 (U2OS cells): 23.7 µM
GI50 (HeLa cells): 15 µM
IC50 (Nek6): > 400 µM
IC50 (Cdk1/Cyclin B): > 400 µM
IC50 (Nek7): > 400 µM

Compound: CN[C@@H]1C[C@H]2O[C@@](C)([C@@H]1OC)n1c3ccccc3c3c4c(c5c6ccccc6n2c5c31)C(=O)NC4 [Staurosporine, staurosporine]
Hill slope of Nek2 inhibition (Nek2 [1]; data not shown): ~1.0
inhibition at 25 µM (Nek2 [1]; read-out: Inhibition of Nek2 activity at 25 μM, entire screen): 59 ± 18%
inhibition at 25 µM (Nek2 [1]; read-out: Inhibition of Nek2 activity at 25 μM, typical batch): 61.2 ± 2.4%

Compound: Oc1ccc(Nc2nc(OCC3CCCCC3)c3[nH]cnc3n2)cc1 [NU6120, 6-cyclohexylmethoxy-2-(4′-hydroxyanilino)purine]
Effect on Nek2A-induced centrosome splitting (manual scoring, split >2 μm) (U2OS:GFP-Nek2A cells): had no effect on splitting
